An excerpt weighted towards active compounds, which were near 0.29% of everything screened.
PKA-R1A act: activators of PKA-R1A complex; 340,000 tested, 0.083% active; AID 504707; PKA-R1A dissociation, Cy5-IP20 fluorescence polarization; scaled: DMSO 0%, 113 µM cGMP 100%; P00514+P68181; activation, % at 11.4 µM;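 active = percent activation above the mean of all tested compounds plus 3 SD, cut at about 19% in these data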;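 note: higher means more PKAc released from R1A so a rise in polarization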
procasp3 activ: procaspase-3 (human) activation. activation, % at 8.5 µM. 330,000 tested, 0.11% active. recombinant procaspase-3 D3A, Ac-DEVD-pNA absorbance 405 nm;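 active = activation above the mean of all tested compounds plus 3 SD, cut at about 21% in these data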
Target sequence (P42574 whole entry D9A/D28A/D175A): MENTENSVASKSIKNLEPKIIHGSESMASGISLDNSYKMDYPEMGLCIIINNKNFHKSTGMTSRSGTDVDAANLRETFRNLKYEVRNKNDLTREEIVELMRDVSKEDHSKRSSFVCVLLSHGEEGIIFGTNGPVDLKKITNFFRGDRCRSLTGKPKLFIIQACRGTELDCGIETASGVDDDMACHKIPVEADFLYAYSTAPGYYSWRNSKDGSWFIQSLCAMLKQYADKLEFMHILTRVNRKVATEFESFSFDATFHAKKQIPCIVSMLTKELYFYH
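Assay system – Procaspase-3 D3A mutant · Benchmarks – DMSO low control, extra-enzyme high control · Technique – 405 nm absorbance of p-nitroaniline, reads at 0 and 120 min · Doses – 8.5 µM nominal · Measure – % activation between DMSO and enzyme-spiked controls · Also added – Ac-DEVD-pNA chromogenic peptide substrate · Schedule – 1 h compound preincubation, 2 h substrate hydrolysis at 25 °C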
procasp7 counter: counter-screen: procaspase-7 (human) activation | 330,000 tested, 0.093% active | activation, % at 8.5 µM | recombinant procaspase-7, Ac-DEVD-pNA absorbance 405 nm; D23A/D198A/D206A triple mutant, cannot self-cleave; scale: DMSO 0, 5 µM enzyme 100 | AID 463210;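 active = percent activation above the screen-wide mean plus 3 SD, cut at about 25% in these data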
Target sequence (P55210 whole entry D23A/D198A/D206A): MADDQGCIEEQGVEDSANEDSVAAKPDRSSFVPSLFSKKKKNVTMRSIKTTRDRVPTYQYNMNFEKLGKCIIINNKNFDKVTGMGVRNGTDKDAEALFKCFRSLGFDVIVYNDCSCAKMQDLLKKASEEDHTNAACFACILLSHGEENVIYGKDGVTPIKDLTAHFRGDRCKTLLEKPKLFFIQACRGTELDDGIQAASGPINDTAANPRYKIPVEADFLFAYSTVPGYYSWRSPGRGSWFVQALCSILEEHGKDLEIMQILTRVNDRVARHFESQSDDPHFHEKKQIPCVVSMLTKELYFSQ
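Replicates: singlicate. Assay system: Procaspase-7 triple mutant (PC-7 D3A). Signal: 405 nm absorbance of p-nitroaniline. Times: 1 h preincubation, 2 h reaction. Buffer or medium: Zinc-free HEPES pH 7.4 with 300 mM NaCl, 0.01% Triton X-100. Also added: DEVD-pNA substrate. Benchmarks: DMSO wells as 0%, DMSO with 5 µM added PC-7 as 100%.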
PKA-R2B act: PKA-R2B complex activation; PKA-R2B holoenzyme dissociation, Cy5-IP20 fluorescence polarization; R2B truncated from residue 108, S112A mutant; 0% DMSO only, 100% 113 µM cGMP; P22694+P31323; activation, % at 11.4 µM; 340,000 tested, 0.079% active;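 active = activation above a cutoff set at the mean over all compounds plus 3 SD, cut at about 18% in these data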;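 note: higher means more holoenzyme dissociation and a rise in polarization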
R1A FP artifact: counter-screen for PKA-R1A activators: fluorescence polarization artifacts; shares compounds with PKA-R1A act; Cy5-IP20 peptide alone, fluorescence polarization artifact counterscreen; activation, % at 11.4 µM; 280 tested, 7% active;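 active = mean activation over triplicate runs exceeds the adjusted cutoff derived for the parent primary screen, cut at about 19% in these data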;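 note: no PKA protein present so any polarization rise reflects compound interference; higher means stronger polarization artifact and likely false positive in parent screen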
PKA-R1A confirm: PKA-R1A complex activation, confirmation; Cy5-IP20 fluorescence polarization, PKA-R1A holoenzyme dissociation; shares compounds with PKA-R1A act; activation, % at 11.4 µM; 280 tested, 9% active;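 active = mean activation over replicate wells exceeds the adjusted hit threshold taken from the earlier primary screen, cut at about 20% in these data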
Numbers stand for hits.

Screening O=C(/C=C/c1cn(-c2ccccc2)nc1-c1ccccc1)Nc1ccc(C(=O)O)cc1 returned PKA-R1A act inactive, procasp3 activ inactive, procasp7 counter inactive and PKA-R2B act inactive.
Screening c1ccc(CSC2=NCCS2)cc1 returned PKA-R1A act inactive, procasp3 activ inactive, procasp7 counter inactive and PKA-R2B act inactive.
`CC(=O)Nc1ccc(S(=O)(=O)N2CCc3cc4c(cc3C2C)OCCCO4)cc1` (stereo not given) gave PKA-R1A act 21.3, procasp3 activ inactive, procasp7 counter inactive, PKA-R2B act inactive, R1A FP artifact inactive and PKA-R1A confirm inactive.
Screening C(=N\Nc1nc2ccccc2[nH]1)/c1ccccc1 returned PKA-R1A act inactive, procasp3 activ inactive, procasp7 counter inactive and PKA-R2B act inactive.
`Nc1nc(Nc2ccccc2)nc2c1ncn2[C@@H]1O[C@H](CO)[C@@H](O)[C@H]1O` gave PKA-R1A act inactive, procasp3 activ inactive, procasp7 counter inactive and PKA-R2B act inactive.
`O=c1[nH]c(N/N=C/c2cc3c(cc2[N+](=O)[O-])OCO3)nc2ccccc12` gave PKA-R1A act inactive, procasp3 activ inactive, procasp7 counter inactive and PKA-R2B act inactive.
O=C(NNC(=S)Nc1cccc(Cl)c1)c1ccccc1 was read as PKA-R1A act 19.6, procasp3 activ inactive, procasp7 counter inactive, PKA-R2B act inactive, R1A FP artifact inactive and PKA-R1A confirm inactive.
Screening Cc1ccc(S(=O)(=O)NN=Cc2ccco2)cc1 returned PKA-R1A act 21.9, PKA-R2B act inactive, R1A FP artifact inactive and PKA-R1A confirm inactive.
`CCNC(=S)NNC(=O)Cn1nc(C)cc1C` gave PKA-R1A act inactive, procasp3 activ inactive, procasp7 counter inactive and PKA-R2B act inactive.
Screening O=C(Nc1ccncc1)C1CCCN(S(=O)(=O)c2cccc3cccnc23)C1 (stereo not given) returned PKA-R1A act inactive, procasp3 activ inactive, procasp7 counter inactive and PKA-R2B act inactive.
Cc1ccc(OCCCN(C)C)c(Br)c1 was read as PKA-R1A act inactive, procasp3 activ inactive, procasp7 counter inactive and PKA-R2B act inactive.
Screening COCc1cc([C@@H]2C[C@H]3CN(c4ccccc4)C(=O)[C@]34CCCN24)ccc1OC returned PKA-R1A act inactive, procasp3 activ inactive, procasp7 counter inactive and PKA-R2B act inactive.
Cc1ccc(S(=O)(=O)N/N=C/c2cc(Br)c(C)o2)cc1 was read as PKA-R1A act inactive, procasp3 activ inactive, procasp7 counter inactive and PKA-R2B act inactive.
`N#CCSc1nnc(-c2ccccc2O)n1CCc1ccccc1` gave PKA-R1A act inactive, procasp3 activ inactive, procasp7 counter inactive and PKA-R2B act inactive.
Screening CCOC(=O)C1=NNC(C(=O)c2ccc(OC)cc2)C1c1ccccc1 (stereo not given) returned PKA-R1A act 19.9, procasp3 activ inactive, procasp7 counter inactive, PKA-R2B act inactive, R1A FP artifact inactive and PKA-R1A confirm inactive.
For COc1ccc(Nc2cc(C)nc3ncnn23)cc1Cl the results were PKA-R1A act 22.3, procasp3 activ inactive, procasp7 counter inactive, PKA-R2B act inactive, R1A FP artifact inactive and PKA-R1A confirm inactive.
Screening CCOC(=O)c1nnn(-c2ccccc2C#N)c1C returned PKA-R1A act 20.0, procasp3 activ inactive, procasp7 counter inactive, PKA-R2B act inactive, R1A FP artifact inactive and PKA-R1A confirm inactive.
For CCN1C(=O)/C(=C/N(C)C)c2ccccc21 the results were PKA-R1A act 19.1, procasp3 activ inactive, procasp7 counter inactive, PKA-R2B act inactive, R1A FP artifact inactive and PKA-R1A confirm inactive.
COc1cc(C2C3=C(CC(C)(C)CC3=O)Nc3c2c(=O)[nH]c(=O)n3Cc2ccccc2)ccc1O (stereo not given) was read as PKA-R1A act inactive, procasp3 activ inactive, procasp7 counter inactive and PKA-R2B act inactive.
COc1ccc(CN(C)CC(=O)NC(=O)NCc2ccccc2)cc1OC was read as PKA-R1A act 20.9, procasp3 activ inactive, procasp7 counter inactive, PKA-R2B act inactive, R1A FP artifact inactive and PKA-R1A confirm inactive.
For Cc1ccc(-c2csc3nc(=O)c(C)nn23)cc1 the results were procasp3 activ inactive and procasp7 counter inactive.
c1ccc(Nc2nc(-c3ccncc3)cs2)cc1 was read as PKA-R1A act inactive, procasp3 activ inactive, procasp7 counter inactive and PKA-R2B act inactive.
`O=c1c(Cl)c(NCc2ccccc2Cl)cnn1C12CC3CC(CC(C3)C1)C2` gave PKA-R1A act 18.6, procasp3 activ inactive, procasp7 counter inactive, PKA-R2B act inactive, R1A FP artifact inactive and PKA-R1A confirm inactive.
COC(=O)C1=CN(c2cccc(Cl)c2)C=C(C(=O)OC)C1c1cccc(OC)c1 was read as PKA-R1A act 18.6, PKA-R2B act inactive, R1A FP artifact inactive and PKA-R1A confirm inactive.
Screening CC1CC(N(C(=O)c2ccc(Cl)cc2)c2ccccc2)c2ccccc2N1C(=O)c1ccco1 (stereo not given) returned PKA-R1A act inactive, procasp3 activ inactive, procasp7 counter inactive and PKA-R2B act inactive.
COc1ccc(C(=O)C[n+]2cccc3cc(C)ccc32)cc1 was read as PKA-R1A act 18.7, procasp3 activ inactive, procasp7 counter inactive, PKA-R2B act inactive, R1A FP artifact inactive and PKA-R1A confirm inactive.
`O=C(NCc1ccc2c(c1)OCO2)c1ccc2c(c1)S(=O)(=O)c1ccccc1C2=O` gave PKA-R1A act 21.8, procasp3 activ inactive, procasp7 counter inactive, PKA-R2B act inactive, R1A FP artifact inactive and PKA-R1A confirm inactive.
Screening CCOC(=O)C1=NNC(C(=O)c2ccccc2)C1c1ccc(C)cc1 (stereo not given) returned PKA-R1A act inactive, procasp3 activ inactive, procasp7 counter inactive and PKA-R2B act inactive.
For COc1ccc(N(CC(=O)NCCSc2ccccn2)S(=O)(=O)c2ccccc2)cc1OC the results were PKA-R1A act 20.7, procasp3 activ inactive, procasp7 counter inactive, PKA-R2B act inactive, R1A FP artifact inactive and PKA-R1A confirm inactive.
`Cc1ccc2nc(NCCNC(=O)c3ccccc3)c(C#N)cc2c1` gave PKA-R1A act inactive, procasp3 activ inactive, procasp7 counter inactive and PKA-R2B act inactive.
For CC#CC(=O)NC1CCCN(C2Cc3ccccc3C2)C1 (stereo not given) the results were PKA-R1A act 19.5, procasp3 activ inactive, procasp7 counter inactive, PKA-R2B act inactive, R1A FP artifact inactive and PKA-R1A confirm inactive.
CCOC(=O)C1CCN(CC(C)(C)NS(=O)(=O)c2ccccc2)CC1 was read as PKA-R1A act 20.7, procasp3 activ inactive, procasp7 counter inactive, PKA-R2B act inactive, R1A FP artifact inactive and PKA-R1A confirm inactive.
